Assay results as given in ChEMBL document CHEMBL1123757, “Selective thromboxane synthetase inhibitors and antihypertensive agents. New derivatives of 4-hydrazino-5H-pyridazino[4,5-b]indole, 4-hydrazinopyridazino[4,5-a]indole, and related compounds” (J Med Chem, 1987).

Assays:
Cavia porcellus [1] = test: Effect on thromboxane synthetase activity (ex vivo) at 100 mg/kg expressed as percent increase in PGE-2; assay type: functional
Procedure, shortened: (§1)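 Fasted male or female guinea pigs (250–300 g, five per group) dosed orally in normal saline or saline with 0.2% (carboxymethyl)cellulose/1.0% Tween 80; controls given vehicle. Under ether, cardiac blood collected into 3.8% citrate. PRP adjusted to […] and aggregation induced by ADP (second wave) or AA, read by absorbance aggregometry. PGE2 and TXB2 measured by RIA.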

Cavia porcellus [2] = test: Effect on thromboxane synthetase activity (ex vivo) at 100 mg/kg expressed as percent increase in TXB2; assay type: functional; procedure, shortened: as §1
[3] = Effect on thromboxane synthetase activity on in vitro platelet aggregation induced by AA at 10e -5 M expressed as percent increase in PGE-2; assay type: functional, Homo sapiens
Procedure, shortened: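 Human citrated PRP adjusted to 200 000 […], compound at 10^-5 M final in saline/10% ethylene glycol, incubated at 37 °C. Aggregation induced with arachidonic acid 0.6 mM and read by Born absorbance aggregometry. PGE2 and TXB2 in the aggregated samples measured by radioimmunoassay. n = 5.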

[4] = Effect on PGI-2 release from rat aortic tissue at a final concentration of 10e -4 for an incubation time of 10 minutes; assay type: functional
Procedure, shortened: (§2)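 Female Wistar rats (200–220 g) received heparin 200 IU/kg ip and were killed 10 min later. Aortic pieces of about 25 mm² were washed in ice-cold oxygenated Krebs–Henseleit buffer, then incubated in 1 mL buffer at 37 °C. Compound at 10^-4 M final was added 10 min before tissue transfer. PGI2 release was read as antiaggregatory activity of the incubate on ADP (2×10^-6 M)-induced human PRP aggregation and by 6-keto-PGF1α RIA. n = 4.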

[5] = Effect on PGI-2 release from rat aortic tissue at a final concentration of 10e -4 for an incubation time of 25 minutes; assay type: functional; procedure, shortened: as §2
Rattus norvegicus [6] = test: Antihypertensive activity in spontaneously hypertensive rats (SHR) measured by percentage fall in arterial pressure (AP) at 25 mg/kg administered perorally at 3 h; assay type: functional, Artery; settings: route oral
Procedure, shortened: (§3)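 Oral dosing at 2.5 mL/kg to unanesthetized male and female Okamoto-strain SHR (8 weeks old, 300–350 g, systolic pressure ≥190 mmHg, heart rate 400–650 beats/min), five per dose. Vehicle was normal saline or saline with 0.2% (carboxymethyl)cellulose and 1.0% Tween 80. AP measured on the tail by mechanical transduction at set times; expressed as percentage fall from control.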

Rattus norvegicus [7] = test: Antihypertensive activity in spontaneously hypertensive rats (SHR) measured by percentage fall in arterial pressure (AP) at 25 mg/kg administered perorally at 5 h; assay type: functional, Artery; settings: route oral; procedure, shortened: as §3
Rattus norvegicus [8] = test: Antihypertensive activity in spontaneously hypertensive rats (SHR) measured by percentage fall in arterial pressure (AP) at 5 mg/kg administered intraperitoneally at 1 h; assay type: functional, Artery; settings: route intraperitoneal
Procedure, shortened: (§4)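 Unanesthetized Okamoto-strain SHR, male and female, 8 weeks old, 300–350 g, systolic pressure ≥190 mmHg, heart rate 400–650 beats/min; five animals per dose. Given ip at 2.5 mL/kg, dissolved or suspended in normal saline or saline with 0.2% (carboxymethyl)cellulose and 1.0% Tween 80. Tail AP and CR recorded by mechanical transduction at set times; reported as percentage fall from control.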

Rattus norvegicus [9] = test: Antihypertensive activity in spontaneously hypertensive rats (SHR) measured by percentage fall in arterial pressure (AP) at 5 mg/kg administered intraperitoneally at 24 h; assay type: functional, Artery; settings: route intraperitoneal; procedure, shortened: as §4
Rattus norvegicus [10] = test: Antihypertensive activity in spontaneously hypertensive rats (SHR) measured by percentage fall in cardiac rhythm (CR) at 1 mg/kg administered intraperitoneally at 3 h; assay type: functional, Heart; settings: route intraperitoneal; procedure, shortened: as §4
Rattus norvegicus [11] = test: Antihypertensive activity in spontaneously hypertensive rats (SHR) measured by percentage fall in cardiac rhythm (CR) at 25 mg/kg administered intraperitoneally at 1 h; assay type: functional, Heart; settings: route intraperitoneal; procedure, shortened: as §4
Rattus norvegicus [12] = test: Antihypertensive activity in spontaneously hypertensive rats (SHR) measured by percentage fall in arterial pressure (AP) at 1 mg/kg administered intraperitoneally at 1 h; assay type: functional, Artery; settings: route intraperitoneal; procedure, shortened: as §4
Rattus norvegicus [13] = test: Antihypertensive activity in spontaneously hypertensive rats (SHR) measured by percentage fall in cardiac rhythm (CR) at 5 mg/kg administered intraperitoneally at 1 h; assay type: functional, Heart; settings: route intraperitoneal
Procedure, shortened: (§5)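 Conscious SHR (Okamoto strain), 8 weeks old, male and female, 300–350 g, systolic BP ≥190 mmHg, CR 400–650 beats/min. Given ip or po at 2.5 mL/kg in normal saline or saline with 0.2% (carboxymethyl)cellulose and 1.0% Tween 80. Tail AP and CR recorded by mechanical transduction at 1, 3, 5 and 24 h, five animals per dose. Effect expressed as % fall versus control.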

Rattus norvegicus [14] = test: Antihypertensive activity in spontaneously hypertensive rats (SHR) measured by percentage fall in cardiac rhythm (CR) at 5 mg/kg administered intraperitoneally at 3 h; assay type: functional, Heart; settings: route intraperitoneal; procedure, shortened: as §5
Rattus norvegicus [15] = test: Antihypertensive activity in spontaneously hypertensive rats (SHR) measured by percentage fall in cardiac rhythm (CR) at 5 mg/kg administered intraperitoneally at 5 h; assay type: functional, Heart; settings: route intraperitoneal; procedure, shortened: as §5
Homo sapiens [16] = species: Homo sapiens; test: In vitro inhibition of platelet aggregation induced by ADP-II (PRP incubated for 5 minutes at 37 degree C) at 10e-5 M; assay type: functional
Procedure, shortened: (§6)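 Human venous blood anticoagulated with 3.8% sodium citrate (1:9). PRP from centrifugation at 800 rpm for 10 min at room temperature. Count adjusted with PPP to […]. Compound in saline with 10% ethylene glycol is added to PRP and incubated at 37 °C before the agonist. Agonists: ADP 2×10^-5 M, AA 0.6 mM, PGH2 2.8 μM, adrenaline 0.6 μM. Born absorbance aggregometry; n = 5.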

Homo sapiens [17] = species: Homo sapiens; test: In vitro inhibition of platelet aggregation induced by PGH-2 (PRP incubated for 60 minutes at 37 degree C) at 10e-5 M; assay type: functional; settings: 1 h; procedure, shortened: as §6
Rattus norvegicus [18] = test: Percent fall in systolic blood pressure, directly measured on carotid (iv on the jugular vein) of spontaneously hypertensive rats at 1 mg/kg after 180 minutes; assay type: functional, Artery
Procedure, shortened: (§7)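 Anesthetized (sodium pentobarbital, 70 mg/kg) male and female Okamoto SHR, 8 weeks old, 300–350 g. Given iv into the jugular vein in normal saline. Arterial pressure and cardiac rhythm are recorded directly from the carotid by polygraph at set times after dosing. Each is expressed as percent change from the pre-dose control value.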

Rattus norvegicus [19] = test: Percent fall in systolic blood pressure, directly measured on carotid (iv on the jugular vein) of spontaneously hypertensive rats at 1 mg/kg after 240 minutes; assay type: functional, Artery; procedure, shortened: as §7
Rattus norvegicus [20] = test: Percent fall in systolic blood pressure, directly measured on carotid (iv on the jugular vein) of spontaneously hypertensive rats at 1 mg/kg after 5 minutes; assay type: functional, Artery; procedure, shortened: as §7
Rattus norvegicus [21] = test: Antihypertensive activity in spontaneously hypertensive rats (SHR) measured by percentage fall in cardiac rhythm (CR) at 25 mg/kg administered intraperitoneally at 5 h; assay type: functional, Heart; settings: route intraperitoneal; procedure, shortened: as §5
Rattus norvegicus [22] = test: Percent increase in cardiac rhythm, directly measured on carotid (iv on the jugular vein) of spontaneously hypertensive rats at 1 mg/kg after 15 minutes; assay type: functional, Heart; procedure, shortened: as §7
Rattus norvegicus [23] = test: Percent increase in cardiac rhythm, directly measured on carotid (iv on the jugular vein) of spontaneously hypertensive rats at 1 mg/kg after 60 minutes; assay type: functional, Heart; procedure, shortened: as §7
Homo sapiens [24] = species: Homo sapiens; test: In vitro inhibition of platelet aggregation induced by AA (PRP incubated for 60 minutes at 37 degree C) at 10e-5 M; assay type: functional; settings: 1 h; procedure, shortened: as §6

Molecule COc1ccc2[nH]c3c(NN)nncc3c2c1.Cl has an Increase (Cavia porcellus [1]) of 35%, an inhibition in vivo at 100 mg/kg (Cavia porcellus [2]) of 95% and an Increase [3] of 47%. The Inhibition [4] was 50%, the Inhibition [5] was 45% and the “Decrease in AP” value (Rattus norvegicus [6]) was 40%. The “Decrease in AP” value (Rattus norvegicus [7]) was 34%, the “Decrease in AP” value (Rattus norvegicus [8]) was 50% and the “Decrease in AP” value (Rattus norvegicus [9]) was 9%. For the same molecule, the “Decrease in CR” value (Rattus norvegicus [10]) was 8%, the “Decrease in CR” value (Rattus norvegicus [11]) was 22% and the “Decrease in AP” value (Rattus norvegicus [12]) was 32%. For the same molecule, the “Decrease in CR” value (Rattus norvegicus [13]) was -9%, the “Decrease in CR” value (Rattus norvegicus [14]) was -8% and the “Decrease in CR” value (Rattus norvegicus [15]) was -6%. The inhibition at 10 µM (Homo sapiens [16]) was 100%, the inhibition at 10 µM (Homo sapiens [17]) was 100% and the “Decrease in blood pressure” value (Rattus norvegicus [18]) was 36%. The “Decrease in blood pressure” value (Rattus norvegicus [19]) was 30%, the “Decrease in blood pressure” value (Rattus norvegicus [20]) was 30% and the “Decrease in CR” value (Rattus norvegicus [21]) was 24%. For the same molecule, the Increase (Rattus norvegicus [22]) was 11%, the Increase (Rattus norvegicus [23]) was 10% and the inhibition at 10 µM (Homo sapiens [24]) was 100%.
